Measles CPE: compounds protecting cells from measles virus cytopathic effect, primary screen, measles RdRp inhibitor project, single point, MLSMR library, absorbance; Measles virus-infected cells, CPE protection; protection (pct of control), % at 4 µM; 1.5% of 140,000 active; AID 841, 2007; in the data active means protection mostly above about 24%, no sharp cut-off; inactive means mostly below about 26%
Rad51 HR inh: human RAD51 strand exchange inhibitors, primary screen, biochemical, fluorescence; hRad51 DNA strand exchange, fluorescence dequenching; 0.085% of 200,000 active; DNA repair protein RAD51 homolog 1 (Homo sapiens), Q06609; inhibition, % at 10 µM; AID 1385, 2008;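 active means inhibition above 40% at the single screening dose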;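 further: 0% = DMSO control wells and 100% = blanks with heterologous ssDNA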
Target sequence (Q06609 whole entry, looked up): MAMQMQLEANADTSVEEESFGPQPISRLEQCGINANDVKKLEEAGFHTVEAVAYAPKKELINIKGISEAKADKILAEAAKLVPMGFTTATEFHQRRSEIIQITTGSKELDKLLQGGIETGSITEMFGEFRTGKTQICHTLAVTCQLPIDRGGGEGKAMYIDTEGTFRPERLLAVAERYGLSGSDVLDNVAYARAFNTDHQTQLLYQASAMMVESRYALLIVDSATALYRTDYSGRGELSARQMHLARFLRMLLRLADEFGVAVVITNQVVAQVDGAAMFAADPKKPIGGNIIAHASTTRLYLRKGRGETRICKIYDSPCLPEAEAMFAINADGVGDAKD
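Test system: preformed human Rad51 ssDNA filaments; also added: Donor/quencher-labelled 47-bp dsDNA substrate; doses: 10 µM final, single point; times: 37 °C 15-min filament assembly, 30-min compound preincubation, 15-min exchange; detection: FRET fluorescence dequenching, excitation 485 nm, emission 520 nm; read-out basis: Fluorescence-based percent inhibition, control- and blank-normalised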
Arbovirus anti: antivirals against arbovirus infection, primary screen, cell-based, full library, 10K replicate subset | AID 1251, 2008 | 0.37% of 200,000 active | inhibition, % at 10 µM | arbovirus infection cell-based antiviral screen; in the data active means inhibition above about 30%
Yeast lifespan up: compounds extending yeast replicative lifespan, primary screen, S. cerevisiae, OD615 | S. cerevisiae growth with nicotinamide; deaD strain in restrictive glucose medium | inhibition of the nicotinamide effect, % at 10 µM | 0.68% of 130,000 active | AID 775, 2007;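 active means inhibition above a set limit, placed 3 SD over the median of all compounds, cut at about 26% in these data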;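 further: 0% = nicotinamide-treated wells and 100% = cells grown without nicotinamide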
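System: DeaD-strain S. cerevisiae / Buffer or medium: CSMM-D, restrictive glucose (dextrose) synthetic minimal medium / Probe or stimulus: nicotinamide, 1.5 mM, co-present with compound / Compound: one concentration, 10 µM, DMSO 0.25% / Incubation: 48 h compound exposure at 30 °C, humidified / Technique: optical density (absorbance) at 615 nm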
Yeast growth inh: growth inhibitors of yeast BB579 in restrictive medium, primary screen, yeast lifespan-shortening project, S. cerevisiae; OD615, 48 h; inhibition, % at 10 µM; 0.51% of 140,000 active; AID 804, 2007;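 active means inhibition above a set limit, 3 SD over the mean compound inhibition, cut at about 44% in these data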
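Test system: Saccharomyces cerevisiae DeaD strain BB579, replicative lifespan model yeast | Buffer or medium: Restrictive CSMM-D medium | Doses: One dose, 10 µM compound with 0.25% DMSO | Incubation: 48 h exposure, 30 °C | Detection: Culture absorbance at 615 nm | Control set: Amphotericin B at 10 µg/mL as positive control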
Efa HMGR inh: inhibitors of E. faecalis class II HMGR, primary screen, biochemical, Enterococcus faecalis. inhibition, % at 10 µM. 0.41% of 190,000 active. purified E. faecalis HMGR, NADPH absorbance 340 nm kinetic. HMG-CoA reductase (Enterococcus faecalis, mvaE);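 active means inhibition above a set limit, the median over all tested compounds plus 3 SD, cut at about 9.5% in these data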;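 further: enzyme runs in reverse so mevalonate oxidation gives rising NADPH absorbance; 0% = complete reaction with DMSO and 100% = background rate lacking mevalonate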
* = called active by the depositor; · = not tested or not shown. Hits are enriched below; roughly 2.4% of the tested compounds scored in any of these assays.

SMILES | Measles CPE | Rad51 HR inh | Arbovirus anti | Yeast lifespan up | Yeast growth inh | Efa HMGR inh
O=c1oc(-c2cccs2)nc2ccc(Br)cc12 | 7 | · | 46* | -6 | 3 | -1
COc1ccc(-c2nc(C3CCCCC3)no2)cc1OC | 7 | -4 | 35* | -9 | -10 | -4
C=CCn1c(=O)c(C(=O)Nc2cccnc2)c(O)c2ccccc21 | 1 | 11 | 8 | · | -11 | -2
Oc1ccc2ccccc2c1N=Nc1ccccc1F | · | -2 | · | · | · | ·
CN(C)CC(C(=O)c1ccccc1)c1ccccc1 (configuration not stated) | 24 | 3 | -46 | 101* | -38 | 1
CCOc1ccc(-c2[nH]ncc2Oc2ccccc2OCC)c(O)c1 | 9 | -2 | -5 | -15 | 25 | 24*
Cc1ccc(NC2c3ncccc3C(=O)N2C2CCCCC2)cc1C (configuration not stated) | 3 | -3 | 40* | 0 | -24 | -9
Nc1ncccc1OCc1ccc(Cl)c(Cl)c1 | · | -23 | · | · | · | ·
O=C(CSc1nc2ccccc2c(=O)n1CC1CCCO1)NCC1CCCO1 (configuration not stated) | 5 | 6 | 5 | 5 | -43 | -8
Cc1n[nH]c(C)c1S(=O)(=O)N(CC(=O)Nc1ccc2c(c1)OCCO2)c1ccc(C(C)C)cc1 | 16 | 3 | 14 | -3 | -6 | 1
CCNC(=O)NC(=O)C(C)On1nnc2ccc(S(=O)(=O)N(CC)CC)cc21 (configuration not stated) | 5 | 17 | 2 | 28* | -38 | -4
Clc1ccc(-c2nnc3n2CCCCC3)cc1 | 79* | -4 | 7 | -11 | -50 | -9
CC(=O)Nc1ccc(-c2csc(NC(=O)C3CCN(S(=O)(=O)c4cccs4)CC3)n2)cc1 | 68* | 0 | -24 | 3 | -41 | -5
CCOC(=O)COc1cc([N+](=O)[O-])cc2cccnc12 | · | 2 | -4 | · | · | -5
O=S(=O)(c1ccc(Cl)c(C(F)(F)F)c1)N1CCN(c2ccccn2)CC1 | · | 21 | 14 | · | · | 2
COc1ccc(Cl)cc1C(=O)NC(C)C | · | 13 | 8 | · | · | 2
CCCCCCCCCC(=O)NNC(=O)c1c(O)c2ccccc2n(CCC)c1=O | · | 4 | -13 | · | · | 1
CCCCNC(=O)OCCNC(=O)Oc1cccc(C)c1 | 15 | 3 | 4 | -3 | -16 | 0
O=C(O)c1cc(-c2ccc(N3CCOCC3)cc2)nn1-c1ccccc1Cl | · | -1 | 16 | · | · | 21*
CC(C)n1nc(C(=O)Oc2cccc(Cl)c2Cl)c2ccccc2c1=O | 9 | 0 | -10 | 35* | -32 | -5
Cc1ccc(-n2c(-c3nn(C)c(C)c3Cl)n[nH]c2=S)cc1 | 26 | 10 | -1 | -13 | -2 | -8
O=C(O)CCC(=O)N(Cc1ccco1)C1CC(=O)N(c2ccccc2)C1=O (configuration not stated) | · | 11 | · | · | · | ·
CC1(NC(=O)C2CCCCC2)CCS(=O)(=O)C1 (configuration not stated) | · | -5 | 5 | · | · | -6
COc1ccccc1CNc1ncnc2c1nnn2Cc1ccccc1 | 9 | 1 | -5 | -5 | -37 | 1
O=C(COC(=O)c1cc(Br)ccc1O)Nc1cc(S(=O)(=O)N2CCCC2)ccc1Cl | · | 2 | 6 | · | · | 3
SMILES | Measles CPE | Rad51 HR inh | Arbovirus anti | Yeast lifespan up | Yeast growth inh | Efa HMGR inh
Nc1cc(Cl)ccc1N1C(=O)CCC1=O | · | -21 | · | · | · | ·
CCOc1ccc(OCC)c(NC(=O)C2CCCN2S(=O)(=O)c2cccc3cccnc23)c1 (configuration not stated) | 2 | 1 | 10 | -2 | -28 | -8
O=c1c(-c2ccccc2)c[nH]n1-c1cccc([N+](=O)[O-])c1 | · | 1 | 35* | · | · | 0
O=C(NCCN1CCN(c2ccccc2)CC1)c1ccc2c(c1)[nH]c(=S)n1c3ccccc3nc21 | · | 8 | 3 | · | · | 9.6*
CCS(=O)(=O)c1nn2c(N)c(/C=C3/C=CC(=O)C(OC)=C3)c(=O)nc2s1 | 7 | -249 | -4 | -6 | -17 | 4
O=C1C=C(c2ccccc2)OC(=O)C1C(=O)c1ccccc1 (configuration not stated) | 27* | -7 | 8 | · | -28 | 5
Cc1nn(-c2cc(C(F)(F)F)ccc2Cl)c2nc(C(F)(F)F)[nH]c(=O)c12 | 3 | -50 | 42* | 2 | -5 | -2
O=C1CN(CC(=O)Nc2cccc(Cl)c2Cl)c2ccccc2N1 | · | -9 | -8 | · | · | -2
CCOC(=O)c1nn(-c2ccc(C)cc2)c(C)c1C(C)=O | 25 | 4 | -3 | -18 | -20 | -8
NC(=S)Cc1nc2n(n1)Cc1ccccc1-2 | 50* | 5 | 4 | -11 | 14 | 7
Cn1c(SCC(=O)N/N=C/c2ccc([N+](=O)[O-])s2)nnc1-c1ccc(Cl)cc1 | 19 | 4 | -41 | -6 | 99* | -5
CC(=O)Nc1ccc(-c2nnc(SCc3ccccc3C#N)n2C)cc1 | 24* | -1 | 2 | -8 | -20 | -4
COc1cc(C2NC(=O)NC(c3ccccc3)=C2C(C)=O)cc(Cl)c1OCC(=O)O (configuration not stated) | · | 5 | 17 | · | · | 14*
COC(=O)c1ccccc1NC(=O)NCC1CCCO1 (configuration not stated) | 14 | 2 | 2 | -17 | -18 | -1
O=C(COC(=O)CN1C(=O)c2ccccc2C1=O)Nc1ccc(S(=O)(=O)N2CCCC2)cc1 | 5 | 1 | -2 | -5 | -58 | 12*
CC(=O)Nc1cccc(-c2nnc3c4ccccc4c(C)nn23)c1 | · | 9 | 0 | · | · | -3
C/C(=N\NC(=O)C1CC1(C)c1ccccc1)c1ccco1 (configuration not stated) | 71* | 7 | -1 | -4 | -6 | 1
COCCCNC(=O)C(=O)C1C(=O)Nc2ccccc21 (configuration not stated) | · | 2 | 7 | · | · | 0
CN(C)S(=O)(=O)c1ccc(NS(=O)(=O)/C=C/c2ccccc2)cc1 | 44* | 0 | 6 | -11 | -26 | 4
Cc1cc(C)c2nc(SCC(=O)NNC(=O)c3ccco3)c(C)cc2c1 | · | -4 | 1 | · | · | -5
CCCCC(CC)C(=O)NCCCN1CCN(CCCNC(=O)C(CC)CCCC)CC1 (configuration not stated) | 36* | -3 | -6 | -7 | -45 | 2
Nc1nonc1C(=O)NCCN=Cc1cc(Cc2ccccc2)cc(Br)c1O | 4 | · | 5 | -12 | 99* | -9
COC(=O)C(Cc1ccccc1)P(=O)(c1ccccc1)c1ccccc1 (configuration not stated) | 11 | 7 | -3 | 6 | -16 | 2
Clc1ccc2nncn2n1 | · | 3 | 14 | · | · | -5

Bioassay records from PubChem BioAssay.
